In publication PMC4780262 (Bioorganic & medicinal chemistry, 2013):

Legend:
EHMT2/G9a = biological target: T1, EHMT2/G9a (Homo sapiens, UniProt Q96KQ7); experiment: HMT selectivity assay; format: biochemical
T1 sequence (Q96KQ7 1-1210): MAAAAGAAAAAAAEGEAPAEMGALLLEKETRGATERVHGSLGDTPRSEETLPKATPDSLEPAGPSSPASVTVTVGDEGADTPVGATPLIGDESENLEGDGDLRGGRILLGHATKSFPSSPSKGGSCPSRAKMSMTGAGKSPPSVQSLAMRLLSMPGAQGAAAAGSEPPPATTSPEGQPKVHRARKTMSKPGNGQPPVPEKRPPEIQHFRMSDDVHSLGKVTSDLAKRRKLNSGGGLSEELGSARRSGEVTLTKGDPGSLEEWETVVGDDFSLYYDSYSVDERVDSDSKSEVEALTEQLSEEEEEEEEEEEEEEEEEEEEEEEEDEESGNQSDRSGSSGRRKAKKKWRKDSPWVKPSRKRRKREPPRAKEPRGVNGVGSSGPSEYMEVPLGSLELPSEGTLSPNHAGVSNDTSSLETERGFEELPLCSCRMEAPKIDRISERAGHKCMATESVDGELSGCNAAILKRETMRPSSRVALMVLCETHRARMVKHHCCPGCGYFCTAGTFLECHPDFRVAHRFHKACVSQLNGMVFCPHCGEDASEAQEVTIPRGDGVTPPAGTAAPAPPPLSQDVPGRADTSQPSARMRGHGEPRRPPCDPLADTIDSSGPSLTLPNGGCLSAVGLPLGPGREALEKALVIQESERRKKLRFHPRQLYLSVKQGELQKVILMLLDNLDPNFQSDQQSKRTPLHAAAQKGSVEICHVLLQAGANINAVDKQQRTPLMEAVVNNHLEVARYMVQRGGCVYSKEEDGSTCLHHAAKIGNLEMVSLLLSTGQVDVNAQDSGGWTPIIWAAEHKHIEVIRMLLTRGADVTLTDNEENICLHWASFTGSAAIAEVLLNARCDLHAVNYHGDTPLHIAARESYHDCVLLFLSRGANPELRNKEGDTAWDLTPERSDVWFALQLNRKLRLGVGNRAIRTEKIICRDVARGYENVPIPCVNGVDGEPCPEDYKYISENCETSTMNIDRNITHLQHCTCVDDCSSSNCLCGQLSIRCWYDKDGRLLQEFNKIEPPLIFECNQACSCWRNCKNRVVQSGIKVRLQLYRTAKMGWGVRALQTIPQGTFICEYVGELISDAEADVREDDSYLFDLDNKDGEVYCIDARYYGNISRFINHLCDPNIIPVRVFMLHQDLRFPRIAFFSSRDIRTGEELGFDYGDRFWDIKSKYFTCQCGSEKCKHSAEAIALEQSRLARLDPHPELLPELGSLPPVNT
Outline: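 Triplicate reactions, 1 h, room temperature. Guanidine HCl stop; Flashplate SPA counts. Activity relative to no-compound (100%) and no-enzyme (0%). IC50 over 100 nM–100 μM; Ki = IC50/2.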

PRMT5-MEP50 = PRMT5-MEP50 (Homo sapiens, UniProt O14744); experiment: HMT selectivity assay; format: biochemical
SETD8 = biological target: T2, SETD8 (Homo sapiens, UniProt Q9NQR1); experiment: HMT selectivity assay; format: biochemical
T2 sequence (Q9NQR1 1-393): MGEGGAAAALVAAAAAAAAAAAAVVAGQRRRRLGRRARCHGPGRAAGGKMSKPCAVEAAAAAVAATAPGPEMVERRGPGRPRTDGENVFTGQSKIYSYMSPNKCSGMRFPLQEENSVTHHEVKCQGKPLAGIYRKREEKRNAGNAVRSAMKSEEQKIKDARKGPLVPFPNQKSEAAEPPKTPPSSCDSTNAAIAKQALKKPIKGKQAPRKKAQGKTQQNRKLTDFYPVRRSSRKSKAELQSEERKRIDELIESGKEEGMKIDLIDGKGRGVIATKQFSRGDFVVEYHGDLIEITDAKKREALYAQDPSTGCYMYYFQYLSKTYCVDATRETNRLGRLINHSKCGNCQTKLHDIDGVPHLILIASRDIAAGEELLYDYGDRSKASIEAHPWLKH
Outline: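 Triplicate, 1 h at room temperature. Guanidine HCl stop; Flashplate SPA CPM. No compound = 100%, no enzyme = 0%. IC50 over 100 nM–100 μM; Ki = IC50/2.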

haspin catalytic domain = biological target: T3, haspin catalytic domain (Homo sapiens, UniProt Q8TF76); experiment: Differential scanning fluorimetry on haspin catalytic domain; format: binding; conditions: 10 μM compound
T3 sequence (Q8TF76 484-798 limits assumed): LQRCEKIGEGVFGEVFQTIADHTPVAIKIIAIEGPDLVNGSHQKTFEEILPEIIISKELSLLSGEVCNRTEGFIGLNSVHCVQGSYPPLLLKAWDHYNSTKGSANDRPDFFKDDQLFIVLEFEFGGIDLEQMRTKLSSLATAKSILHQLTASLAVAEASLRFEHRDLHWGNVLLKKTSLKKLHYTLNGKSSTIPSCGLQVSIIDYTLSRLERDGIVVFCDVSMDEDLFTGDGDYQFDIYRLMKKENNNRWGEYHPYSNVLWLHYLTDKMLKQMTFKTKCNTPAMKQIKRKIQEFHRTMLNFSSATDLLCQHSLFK

EHMT1/GLP = biological target: T4, EHMT1/GLP (Homo sapiens, UniProt Q9H9B1); experiment: HMT selectivity assay; format: biochemical
T4 sequence (Q9H9B1 1-1298): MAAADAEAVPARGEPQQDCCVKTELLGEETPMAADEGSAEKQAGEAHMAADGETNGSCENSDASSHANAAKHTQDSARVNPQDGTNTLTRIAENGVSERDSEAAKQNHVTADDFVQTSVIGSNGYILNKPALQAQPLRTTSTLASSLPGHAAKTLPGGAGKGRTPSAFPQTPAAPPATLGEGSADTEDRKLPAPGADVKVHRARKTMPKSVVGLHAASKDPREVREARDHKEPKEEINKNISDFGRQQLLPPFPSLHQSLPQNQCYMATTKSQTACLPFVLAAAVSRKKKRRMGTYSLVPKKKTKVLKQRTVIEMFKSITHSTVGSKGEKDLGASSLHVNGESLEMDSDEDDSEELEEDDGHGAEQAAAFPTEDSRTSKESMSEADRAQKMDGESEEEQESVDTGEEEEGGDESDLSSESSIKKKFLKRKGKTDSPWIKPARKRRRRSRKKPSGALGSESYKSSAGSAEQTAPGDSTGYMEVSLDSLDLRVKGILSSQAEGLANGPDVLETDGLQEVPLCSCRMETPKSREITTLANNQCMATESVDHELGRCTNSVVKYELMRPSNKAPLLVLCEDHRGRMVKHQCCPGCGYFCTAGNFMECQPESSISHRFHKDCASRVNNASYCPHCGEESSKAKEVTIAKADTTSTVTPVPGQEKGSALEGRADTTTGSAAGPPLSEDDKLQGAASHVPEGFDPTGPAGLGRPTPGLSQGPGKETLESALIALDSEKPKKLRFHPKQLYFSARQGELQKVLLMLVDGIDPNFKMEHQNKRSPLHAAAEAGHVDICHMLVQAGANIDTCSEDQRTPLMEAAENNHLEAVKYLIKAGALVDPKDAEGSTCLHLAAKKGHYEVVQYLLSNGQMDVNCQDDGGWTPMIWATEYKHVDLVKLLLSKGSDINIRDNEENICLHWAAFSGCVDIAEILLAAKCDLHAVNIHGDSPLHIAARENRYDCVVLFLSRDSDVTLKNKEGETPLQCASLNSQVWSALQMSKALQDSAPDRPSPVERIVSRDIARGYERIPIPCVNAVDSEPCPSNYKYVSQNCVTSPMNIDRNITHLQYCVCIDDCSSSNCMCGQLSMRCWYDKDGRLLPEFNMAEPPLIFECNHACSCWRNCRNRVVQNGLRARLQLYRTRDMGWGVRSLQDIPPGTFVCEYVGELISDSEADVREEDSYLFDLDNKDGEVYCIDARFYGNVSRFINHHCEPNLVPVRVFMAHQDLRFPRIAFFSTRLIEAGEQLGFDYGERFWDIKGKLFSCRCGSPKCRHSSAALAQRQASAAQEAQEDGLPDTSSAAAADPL
Outline: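 Stopped with 7.5 M guanidine HCl, then Flashplate CPM. No compound = 100%, no enzyme = 0%. IC50 from 100 nM–100 μM; Ki = IC50/2.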

MLL1 complex = MLL1 complex (Homo sapiens, UniProt Q03164); experiment: HMT selectivity assay; format: biochemical
Outline: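 Triplicate, 1 h at room temperature. Quenched with 7.5 M guanidine HCl; tritium read by Flashplate SPA. Normalised to no-compound and no-enzyme wells. IC50 from 100 nM–100 μM; Ki = IC50/2.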

EZH2 (PRC2 complex) = EZH2 (PRC2 complex) (Homo sapiens, UniProt Q15910); experiment: HMT selectivity assay; format: biochemical
Outline: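 Triplicate, 1 h at room temperature. Guanidine HCl quench, then Flashplate CPM. 100% = no compound; 0% = no enzyme. IC50 over 100 nM–100 μM; Ki = IC50/2.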

SETD7 = biological target: T5, SETD7 (Homo sapiens, UniProt Q8WTS6); experiment: HMT selectivity assay; format: biochemical
T5 sequence (Q8WTS6 1-366): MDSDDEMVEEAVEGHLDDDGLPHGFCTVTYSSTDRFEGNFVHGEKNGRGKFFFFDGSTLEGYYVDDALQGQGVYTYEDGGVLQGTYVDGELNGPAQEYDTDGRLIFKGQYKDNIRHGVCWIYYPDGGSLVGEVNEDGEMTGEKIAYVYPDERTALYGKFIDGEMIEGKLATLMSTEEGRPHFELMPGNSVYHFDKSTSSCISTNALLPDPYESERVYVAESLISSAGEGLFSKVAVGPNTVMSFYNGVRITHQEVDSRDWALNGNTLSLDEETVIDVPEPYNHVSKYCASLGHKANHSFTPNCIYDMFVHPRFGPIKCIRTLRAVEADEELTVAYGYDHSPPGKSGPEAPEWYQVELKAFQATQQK
Outline: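 Triplicate, room temperature, 1 h. Stopped with 7.5 M guanidine HCl; Flashplate CPM. Normalised to no-compound and no-enzyme controls. IC50 from 100 nM–100 μM; Ki = IC50/2.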

PRMT3 = PRMT3 (Homo sapiens, UniProt O60678); experiment: HMT selectivity assay; format: biochemical
SUV39H2 = SUV39H2 (Homo sapiens, UniProt Q9H5I1); experiment: HMT selectivity assay; format: biochemical
Outline: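 Triplicate reactions, 1 h at room temperature. Quenched with 7.5 M guanidine HCl; read as Flashplate CPM. Normalised to no-compound and no-enzyme wells. IC50 from 100 nM–100 μM; Ki = IC50/2.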

Chain of PRMT5-MEP50 (O14744 whole entry): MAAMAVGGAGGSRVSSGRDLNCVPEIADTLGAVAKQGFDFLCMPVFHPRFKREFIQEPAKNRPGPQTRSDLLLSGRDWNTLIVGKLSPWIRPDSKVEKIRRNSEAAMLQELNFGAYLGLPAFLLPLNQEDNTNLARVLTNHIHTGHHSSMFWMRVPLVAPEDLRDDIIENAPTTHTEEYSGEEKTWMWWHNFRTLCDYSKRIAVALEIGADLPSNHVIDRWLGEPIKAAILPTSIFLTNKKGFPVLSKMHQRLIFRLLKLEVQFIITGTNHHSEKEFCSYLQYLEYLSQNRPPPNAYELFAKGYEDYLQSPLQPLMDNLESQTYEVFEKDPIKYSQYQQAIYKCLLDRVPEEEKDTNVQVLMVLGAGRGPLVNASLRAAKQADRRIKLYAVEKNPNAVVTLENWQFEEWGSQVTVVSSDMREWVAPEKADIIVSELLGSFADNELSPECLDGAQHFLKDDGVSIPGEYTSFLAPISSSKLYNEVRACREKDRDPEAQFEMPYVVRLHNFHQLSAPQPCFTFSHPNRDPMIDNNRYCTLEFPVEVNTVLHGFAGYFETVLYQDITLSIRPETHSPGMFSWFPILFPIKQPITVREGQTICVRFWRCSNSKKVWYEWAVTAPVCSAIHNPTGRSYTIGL
Chain of PRMT5-MEP50 (Q9BQA1 whole entry partner): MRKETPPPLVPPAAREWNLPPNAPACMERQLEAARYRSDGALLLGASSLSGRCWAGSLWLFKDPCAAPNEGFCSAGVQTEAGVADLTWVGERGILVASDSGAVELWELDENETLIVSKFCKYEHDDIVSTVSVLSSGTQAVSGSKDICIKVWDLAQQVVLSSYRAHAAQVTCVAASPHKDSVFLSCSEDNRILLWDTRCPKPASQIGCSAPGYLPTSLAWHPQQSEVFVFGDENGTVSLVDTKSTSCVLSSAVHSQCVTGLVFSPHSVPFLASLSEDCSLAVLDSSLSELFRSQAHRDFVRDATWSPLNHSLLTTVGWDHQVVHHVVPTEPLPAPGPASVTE
Chain of MLL1 complex (Q9UBL3 whole entry): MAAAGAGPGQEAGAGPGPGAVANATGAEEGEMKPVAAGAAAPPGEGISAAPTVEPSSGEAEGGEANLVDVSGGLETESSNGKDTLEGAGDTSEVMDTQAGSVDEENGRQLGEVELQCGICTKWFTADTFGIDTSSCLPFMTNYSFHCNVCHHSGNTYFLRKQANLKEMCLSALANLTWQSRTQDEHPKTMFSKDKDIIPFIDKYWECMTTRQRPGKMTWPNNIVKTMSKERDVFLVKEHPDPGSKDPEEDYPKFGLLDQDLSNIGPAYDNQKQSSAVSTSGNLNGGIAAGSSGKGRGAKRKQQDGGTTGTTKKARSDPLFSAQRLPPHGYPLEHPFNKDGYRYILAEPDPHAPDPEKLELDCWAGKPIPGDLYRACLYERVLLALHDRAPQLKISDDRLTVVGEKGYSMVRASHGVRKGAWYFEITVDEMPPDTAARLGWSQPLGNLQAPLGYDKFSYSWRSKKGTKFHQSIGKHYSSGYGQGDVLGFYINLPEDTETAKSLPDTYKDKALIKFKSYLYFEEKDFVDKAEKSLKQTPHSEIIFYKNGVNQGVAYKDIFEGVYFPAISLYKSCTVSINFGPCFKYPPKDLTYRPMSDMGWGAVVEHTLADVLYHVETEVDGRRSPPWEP
Chain of MLL1 complex (Q03164 3745-3969): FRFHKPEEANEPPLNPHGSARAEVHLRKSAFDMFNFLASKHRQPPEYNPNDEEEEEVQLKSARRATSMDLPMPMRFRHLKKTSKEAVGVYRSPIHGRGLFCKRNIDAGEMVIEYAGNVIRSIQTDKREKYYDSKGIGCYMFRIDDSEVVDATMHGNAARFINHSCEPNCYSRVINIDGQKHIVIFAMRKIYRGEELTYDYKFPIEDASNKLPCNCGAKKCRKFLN
Chain of MLL1 complex (Q15291 whole entry, further chain): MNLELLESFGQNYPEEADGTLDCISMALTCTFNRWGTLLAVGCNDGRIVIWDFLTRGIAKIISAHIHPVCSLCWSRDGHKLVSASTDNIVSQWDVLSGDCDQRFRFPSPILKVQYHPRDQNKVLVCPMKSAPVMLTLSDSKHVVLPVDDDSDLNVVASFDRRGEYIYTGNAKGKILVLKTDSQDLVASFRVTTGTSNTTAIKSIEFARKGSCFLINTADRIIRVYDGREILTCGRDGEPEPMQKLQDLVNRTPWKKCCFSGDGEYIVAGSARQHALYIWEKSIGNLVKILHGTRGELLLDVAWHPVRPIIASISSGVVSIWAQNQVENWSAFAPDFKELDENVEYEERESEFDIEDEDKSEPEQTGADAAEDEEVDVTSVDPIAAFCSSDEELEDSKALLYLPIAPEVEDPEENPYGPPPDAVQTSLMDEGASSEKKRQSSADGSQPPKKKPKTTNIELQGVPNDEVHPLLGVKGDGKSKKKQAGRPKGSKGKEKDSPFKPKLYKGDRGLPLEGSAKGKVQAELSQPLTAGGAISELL
Chain of PRMT3 (O60678 whole entry, species assumed): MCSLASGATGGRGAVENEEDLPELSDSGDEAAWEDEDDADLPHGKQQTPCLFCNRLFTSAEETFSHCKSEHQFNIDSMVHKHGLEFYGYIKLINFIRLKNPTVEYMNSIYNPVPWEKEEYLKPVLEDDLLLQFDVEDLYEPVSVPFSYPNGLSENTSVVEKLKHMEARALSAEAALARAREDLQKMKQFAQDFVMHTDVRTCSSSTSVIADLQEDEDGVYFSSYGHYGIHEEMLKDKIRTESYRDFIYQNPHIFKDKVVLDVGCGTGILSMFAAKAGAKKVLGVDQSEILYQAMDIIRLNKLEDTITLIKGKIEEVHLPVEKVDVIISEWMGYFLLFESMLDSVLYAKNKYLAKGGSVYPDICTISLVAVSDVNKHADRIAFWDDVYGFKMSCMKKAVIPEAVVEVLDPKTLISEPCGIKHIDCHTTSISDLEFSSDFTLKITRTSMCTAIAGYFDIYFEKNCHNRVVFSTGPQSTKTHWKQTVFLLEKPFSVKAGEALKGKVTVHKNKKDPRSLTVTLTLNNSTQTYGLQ
Chain of SUV39H2 (Q9H5I1 whole entry, species assumed): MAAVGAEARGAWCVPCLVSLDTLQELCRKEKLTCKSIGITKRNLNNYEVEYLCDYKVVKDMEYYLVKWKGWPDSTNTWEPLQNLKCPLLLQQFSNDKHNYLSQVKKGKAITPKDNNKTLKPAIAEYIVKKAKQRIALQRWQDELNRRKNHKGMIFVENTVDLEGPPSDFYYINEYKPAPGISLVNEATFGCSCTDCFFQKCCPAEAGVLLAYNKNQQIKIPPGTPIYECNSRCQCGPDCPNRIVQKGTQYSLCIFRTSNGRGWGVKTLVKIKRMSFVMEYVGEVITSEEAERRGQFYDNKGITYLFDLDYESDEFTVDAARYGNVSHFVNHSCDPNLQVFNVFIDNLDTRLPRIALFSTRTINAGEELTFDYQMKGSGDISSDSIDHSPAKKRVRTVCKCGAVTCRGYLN

Nc1ncnc2c1c(Br)cn2[C@@H]1O[C@H](CSCC[C@H](N)C(=O)O)[C@@H](O)[C@H]1O [BrSAH, N7-Bromo-deaza-S-adenosyl-L-homocysteine]
activity against EHMT2/G9a (EHMT2/G9a): inactive | Ki (EHMT2/G9a; G9a, compound 100 nM to 100 μM, SAM = Km): No inhibition | IC50 (PRMT5-MEP50): 2000 nM | times less active against PRMT5 than DOT1L (PRMT5-MEP50; IC50 ratio versus DOT1L): about 25 | activity against SETD8 (SETD8): inactive | Ki (SETD8; SETD8, compound 100 nM to 100 μM, SAM = Km): No inhibition | binding to the haspin catalytic domain by differential scanning fluorimetry (haspin catalytic domain): no binding | activity against EHMT1/GLP (EHMT1/GLP): inactive | Ki (EHMT1/GLP; EHMT1, compound 100 nM to 100 μM, SAM = Km): No inhibition | activity against MLL (MLL1 complex): inactive | Ki (MLL1 complex; MLL, compound 100 nM to 100 μM, SAM = Km): No inhibition | activity against EZH2 (present in the PRC2 complex) (EZH2 (PRC2 complex)): inactive | Ki (EZH2 (PRC2 complex); PRC2, compound 100 nM to 100 μM, SAM = Km): No inhibition | activity against SETD7 (SETD7): inactive | Ki (SETD7; SETD7, compound 100 nM to 100 μM, SAM = Km): No inhibition | IC50 (PRMT3): 2000 nM | times less active against PRMT3 than DOT1L (PRMT3; IC50 ratio versus DOT1L): about 25 | activity against SUV39H2 (SUV39H2): inactive | Ki (SUV39H2; SUV39H2, compound 100 nM to 100 μM, SAM = Km): No inhibition
